Experimental data taken from ChEMBL document CHEMBL1139233, “Structure-activity relationships of cyclic peptide-based chemokine receptor CXCR4 antagonists: disclosing the importance of side-chain and backbone functionalities” (J Med Chem, 2007).
Calls of active or inactive are those of the source. No cut-off for these calls is given here.

What was measured:
[1] = target: T1, C-X-C chemokine receptor type 4 (Homo sapiens, UniProt P61073); assay: Antagonist activity against CXCR4 transfected in CHO cells upto 1 uM; type: functional, cell-based
[2] = target: T1, C-X-C chemokine receptor type 4; assay: Inhibition of [125I]SDF1 binding to CXCR4 transfected in CHO cells; type: cell-based
Outline: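 CXCR4-expressing stable CHO transfectants were harvested with trypsin-EDTA, recovered 4-5 h in complete medium, and washed in cold PBS with 2 mg/mL BSA. Cells at 1 × 10⁷/mL were incubated with 0.1 nM [¹²⁵I]-SDF-1 for 2 h on ice with agitation. Bound label was separated by centrifugation through oil and gamma-counted.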

[3] = test system: Human immunodeficiency virus 1; assay: Inhibition of HIV1-induced cytopathogenicity in MT4 cells; type: functional, organism-based; details: Human immunodeficiency virus 1, MT4
Outline: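 MT-4 cells were grown in RPMI 1640 with 10% heat-inactivated FCS and penicillin/streptomycin. Cells infected with HIV-1 IIIB (X4 strain) at MOI 0.01 were plated at 1.5 × 10⁴ cells/well with various compound concentrations. After 5 days at 37 °C in CO₂, viable cells were counted by MTT. EC50 for protection is the mean of ≥3 independent experiments.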

T1 sequence (P61073 whole entry): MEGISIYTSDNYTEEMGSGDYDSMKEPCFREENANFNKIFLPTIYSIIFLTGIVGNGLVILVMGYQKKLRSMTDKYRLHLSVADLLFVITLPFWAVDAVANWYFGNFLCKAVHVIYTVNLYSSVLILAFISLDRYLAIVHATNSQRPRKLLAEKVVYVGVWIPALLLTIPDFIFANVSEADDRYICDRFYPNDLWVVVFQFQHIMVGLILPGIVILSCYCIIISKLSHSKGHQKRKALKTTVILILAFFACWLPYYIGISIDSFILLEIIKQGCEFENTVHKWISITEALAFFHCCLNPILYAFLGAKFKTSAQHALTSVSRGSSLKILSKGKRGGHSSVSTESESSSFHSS

| SMILES | IC50 [2] [µM] | EC50 [3] [µM] | other results |
| --- | --- | --- | --- |
| C[C@@H]1NC(=O)[C@H](Cc2ccc3ccccc3c2)NC(=O)CNC(=O)[C@@H](Cc2ccc(O)cc2)NC(=O)[C@H](CCCNC(=N)N)NC1=O |  |  | Activity [1]: inactive |
| C[C@@H]1NC(=O)[C@@H](CCCNC(=N)N)NC(=O)[C@@H](Cc2ccc(O)cc2)NC(=O)CNC(=O)[C@H](Cc2ccc3ccccc3c2)NC1=O | > 1 | 60 |  |
| C[C@@H]1NC(=O)[C@H](CCCNC(=N)N)NC(=O)[C@H](CCCNC(=N)N)NC(=O)[C@@H](Cc2ccc(O)cc2)NC(=O)CN(C)C1=O |  |  | IC50 ([2]; cho): 0.167 µM |
| N=C(N)NCCC[C@@H]1NC(=O)[C@@H](CCCNC(=N)N)NC(=O)[C@@H](Cc2ccc(O)cc2)NC(=O)[C@@H]2CCCCN2C(=O)[C@H](Cc2ccc3ccccc3c2)NC1=O | 0.64 |  |  |
| C[C@@H]1NC(=O)[C@H](CCCNC(=N)N)NC(=O)[C@@H](Cc2ccc(O)cc2)NC(=O)CNC(=O)[C@H](Cc2ccc3ccccc3c2)NC1=O | > 1 | > 120 |  |
| CN1C(=O)[C@@H](Cc2ccc(O)cc2)NC(=O)CNC(=O)[C@H](Cc2ccc3ccccc3c2)NC(=O)[C@H](CCCNC(=N)N)NC(=O)[C@H]1CCCNC(=N)N | 0.003 | 0.088 |  |
| C[C@H]1NC(=O)[C@@H](Cc2ccc(O)cc2)NC(=O)CNC(=O)[C@H](Cc2ccc3ccccc3c2)NC(=O)[C@H](CCCNC(=N)N)NC1=O |  | 16 |  |
| N=C(N)NCCC[C@@H]1NC(=O)[C@H](CCCNC(=N)N)NC(=O)[C@@H](Cc2ccc(O)cc2)NC(=O)[C@@H]2CCCN2C(=O)[C@H](Cc2ccc3ccccc3c2)NC1=O | > 1 |  |  |
| C[C@@H]1NC(=O)[C@H](Cc2ccc3ccccc3c2)NC(=O)[C@H](CCCNC(=N)N)NC(=O)[C@@H](CCCNC(=N)N)NC(=O)[C@@H](Cc2ccc(O)cc2)NC1=O | 0.092 | 10 |  |
| C[C@@H]1NC(=O)[C@H](Cc2ccc3ccccc3c2)NC(=O)[C@H](CCCNC(=N)N)NC(=O)[C@H](CCCNC(=N)N)NC(=O)[C@@H](Cc2ccc(O)cc2)NC1=O | 0.17 | 20 |  |
| C[C@@H]1NC(=O)[C@H](Cc2ccc3ccccc3c2)NC(=O)CNC(=O)[C@@H](Cc2ccc(O)cc2)NC(=O)[C@@H](CCCNC(=N)N)NC1=O |  |  | Activity [1]: inactive |
| C[C@@H]1NC(=O)[C@H](CCCNC(=N)N)NC(=O)[C@@H](CCCNC(=N)N)NC(=O)[C@@H](Cc2ccc(O)cc2)NC(=O)CNC1=O | > 1 | > 120 |  |
| N=C(N)NCCC[C@@H]1NC(=O)[C@@H](CCCNC(=N)N)NC(=O)[C@@H](Cc2ccc(O)cc2)NC(=O)[C@H]2CCCCN2C(=O)[C@H](Cc2ccc3ccccc3c2)NC1=O | > 1 |  |  |
| C[C@@H]1NC(=O)[C@@H](Cc2ccc(O)cc2)NC(=O)CNC(=O)[C@H](Cc2ccc3ccccc3c2)NC(=O)[C@H](CCCNC(=N)N)NC1=O |  | 12 |  |
| N=C(N)NCCC[C@@H]1NC(=O)[C@H](CCCNC(=N)N)NC(=O)[C@@H](Cc2ccc(O)cc2)NC(=O)[C@H]2CCCCN2C(=O)[C@H](Cc2ccc3ccccc3c2)NC1=O | > 1 |  |  |
| N=C(N)NCCC[C@@H]1NC(=O)[C@H](CCCNC(=N)N)NC(=O)[C@@H](Cc2ccc(O)cc2)NC(=O)[C@@H]2CCCCN2C(=O)[C@H](Cc2ccc3ccccc3c2)NC1=O | > 1 |  |  |
| C[C@@H]1NC(=O)CNC(=O)[C@@H](Cc2ccc(O)cc2)NC(=O)[C@@H](CCCNC(=N)N)NC(=O)[C@H](CCCNC(=N)N)NC1=O |  |  | Activity [1]: inactive |
| N=C(N)NCCC[C@@H]1NC(=O)[C@@H](CCCNC(=N)N)NC(=O)[C@@H](Cc2ccc(O)cc2)NC(=O)[C@@H]2CCCN2C(=O)[C@H](Cc2ccc3ccccc3c2)NC1=O | > 1 |  |  |
| C[C@@H]1NC(=O)[C@H](CCCNC(=N)N)NC(=O)[C@H](CCCNC(=N)N)NC(=O)[C@@H](Cc2ccc(O)cc2)NC(=O)CNC1=O | > 1 | > 120 |  |
| N=C(N)NCCC[C@@H]1NC(=O)[C@@H](CCCNC(=N)N)NC(=O)[C@@H](Cc2ccc(O)cc2)NC(=O)[C@H]2CCCN2C(=O)[C@H](Cc2ccc3ccccc3c2)NC1=O | > 1 |  |  |
| C[C@H]1NC(=O)[C@H](Cc2ccc3ccccc3c2)NC(=O)[C@H](CCCNC(=N)N)NC(=O)[C@H](CCCNC(=N)N)NC(=O)[C@@H](Cc2ccc(O)cc2)NC1=O | 0.011 | 0.49 |  |
| C[C@H]1NC(=O)CNC(=O)[C@H](Cc2ccc3ccccc3c2)NC(=O)[C@H](CCCNC(=N)N)NC(=O)[C@@H](CCCNC(=N)N)NC1=O | 0.13 | 29 |  |
| C[C@@H]1NC(=O)CNC(=O)[C@@H](Cc2ccc(O)cc2)NC(=O)[C@H](CCCNC(=N)N)NC(=O)[C@H](CCCNC(=N)N)NC1=O |  |  | Activity [1]: inactive |
| N=C(N)NCCC[C@@H]1NC(=O)[C@H](CCCNC(=N)N)NC(=O)[C@@H](Cc2ccc(O)cc2)NC(=O)[C@H]2CCCN2C(=O)[C@H](Cc2ccc3ccccc3c2)NC1=O | > 1 |  |  |
| C[C@H]1NC(=O)[C@H](Cc2ccc3ccccc3c2)NC(=O)[C@H](CCCNC(=N)N)NC(=O)[C@@H](CCCNC(=N)N)NC(=O)[C@@H](Cc2ccc(O)cc2)NC1=O | 0.011 | 0.67 |  |
| C[C@H]1NC(=O)CNC(=O)[C@H](Cc2ccc3ccccc3c2)NC(=O)[C@H](CCCNC(=N)N)NC(=O)[C@H](CCCNC(=N)N)NC1=O | > 1 | 115 |  |

Further lines, with some results ahead:

| IC50 [2] [µM] | EC50 [3] [µM] | SMILES | other results |
| --- | --- | --- | --- |
| 0.157 |  | CN1C(=O)CNC(=O)[C@H](Cc2ccc3ccccc3c2)NC(=O)[C@H](CCCNC(=N)N)NC(=O)[C@@H](CCCNC(=N)N)NC(=O)[C@H]1Cc1ccc(O)cc1 |  |
| 0.099 | 9.53 | CN1C(=O)[C@H](CCCNC(=N)N)NC(=O)[C@@H](Cc2ccc(O)cc2)NC(=O)CNC(=O)[C@H](Cc2ccc3ccccc3c2)NC(=O)[C@@H]1CCCNC(=N)N |  |
| 0.35 | 38 | N=C(N)NCCC[C@@H]1NC(=O)[C@@H](CCCNC(=N)N)NC(=O)[C@@H](Cc2ccc(O)cc2)NC(=O)CCNC(=O)[C@H](Cc2ccc3ccccc3c2)NC1=O |  |
| 0.047 | 3 | N=C(N)NCCC[C@@H]1NC(=O)[C@H](CCCNC(=N)N)NC(=O)[C@@H](Cc2ccc(O)cc2)NC(=O)CCNC(=O)[C@H](Cc2ccc3ccccc3c2)NC1=O |  |
|  | 0.16 | N=C(N)NCCC[C@@H]1NC(=O)[C@H](CCCNC(=N)N)NC(=O)[C@@H](Cc2ccc(O)cc2)NC(=O)CNC(=O)[C@H](Cc2ccc3ccccc3c2)NC1=O |  |
| 0.128 |  | CN1C(=O)CNC(=O)[C@H](Cc2ccc3ccccc3c2)NC(=O)[C@H](CCCNC(=N)N)NC(=O)[C@H](CCCNC(=N)N)NC(=O)[C@H]1Cc1ccc(O)cc1 |  |
| 0.256 |  | CN1CC(=O)N[C@H](Cc2ccc(O)cc2)C(=O)N[C@H](CCCNC(=N)N)C(=O)N[C@@H](CCCNC(=N)N)C(=O)N[C@@H](Cc2ccc3ccccc3c2)C1=O |  |
| 0.021 | 0.782 | CN1C(=O)[C@@H](CCCNC(=N)N)NC(=O)[C@@H](Cc2ccc(O)cc2)NC(=O)CNC(=O)[C@H](Cc2ccc3ccccc3c2)NC(=O)[C@@H]1CCCNC(=N)N |  |
| 0.563 |  | CN1C(=O)[C@H](CCCNC(=N)N)NC(=O)[C@@H](CCCNC(=N)N)NC(=O)[C@@H](Cc2ccc(O)cc2)NC(=O)CNC(=O)[C@@H]1Cc1ccc2ccccc2c1 |  |
|  | 1.4 | CN1C(=O)[C@@H](Cc2ccc(O)cc2)NC(=O)CNC(=O)[C@H](Cc2ccc3ccccc3c2)NC(=O)[C@H](CCCNC(=N)N)NC(=O)[C@@H]1CCCNC(=N)N |  |
| 0.25 |  | CN1C(=O)[C@H](CCCNC(=N)N)NC(=O)[C@H](CCCNC(=N)N)NC(=O)[C@@H](Cc2ccc(O)cc2)NC(=O)CNC(=O)[C@@H]1Cc1ccc2ccccc2c1 |  |
|  | 0.39 | N=C(N)NCCC[C@@H]1NC(=O)[C@@H](CCCNC(=N)N)NC(=O)[C@@H](Cc2ccc(O)cc2)NC(=O)CNC(=O)[C@H](Cc2ccc3ccccc3c2)NC1=O |  |
